Drawing on ChEMBL document CHEMBL1130323, “Synthesis and anti-HIV activity of novel N-1 side chain-modified analogs of 1-[(2-hydroxyethoxy)methyl]-6-(phenylthio)thymine (HEPT)” (J Med Chem, 1997), this text covers IC50 and CC50 for 36 compounds.

One assay deals with MT4. As to the kind of experiment: Effective concentration required to achieve 50% inhibition of HIV-1 multiplication in human T-4 lymphoblastoid cell line MT-4 IIIB. Format: functional, cell-based. In short, it runs like this:
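MT-4 cells infected with 50 TCID50 of HIV-1 IIIB and allowed 30 min adsorption, then washed. Cells were cultured with graded compound concentrations for 5 days. Protection from virus-induced cytopathogenicity was read by MTT reduction to formazan (OD 540 nm). IC50 was taken from a median effect plot. Means of at least two separate experiments.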

A further assay has as its system CEM-SS. Put plainly: Effective concentration required to achieve 50% inhibition of HIV-1 multiplication in human T-4 lymphoblastoid cell line CEM-SS/LAI. The assay is classed as functional, cell-based. A digest of the protocol:
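CEM-SS cells infected with 100 TCID50 of HIV-1 Lai and allowed 30 min adsorption, then free virus was washed off. Cells were cultured with graded compound concentrations for 5 days. Virus production was read as reverse transcriptase activity of virions in culture supernatants. IC50 was taken from a median effect plot. Means of at least two separate experiments.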

Assay [1] can be described thus: Concentration which reduces the cell viability by 50% (CEM-SS / MT-4). To be noted: Homo sapiens. Format: functional. A digest of the protocol:
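Cytotoxicity measured on uninfected CEM-SS or MT-4 cells by MTT assay in the same experiment as the antiviral test, with cells cultured with graded compound concentrations for 5 days. Formazan read as OD at 540 nm. CC50 is the concentration reducing viability by 50%, calculated from a median effect plot. Means of at least two separate experiments.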

The IC50 is the point on the concentration scale where inhibition reaches its midpoint. For orientation: CC50 means the concentration that lowers cell viability or growth by half. A high value points to better tolerance by the cells. With `Cc1c(Sc2ccccc2)n(COCCNC(=O)CCP(=O)(O)O)c(=O)[nH]c1=O`, the IC50 with MT4 and in the assay on CEM-SS was greater than 10000 nM each time. The compound further showed a CC50 in assay [1] greater than 1000 nM.
`Cc1c(Sc2ccccc2)n(COCCNC(=O)CNCP(=O)(O)O)c(=O)[nH]c1=O`: the IC50 with MT4 and in the assay on CEM-SS was greater than 100000 nM each time. Further, the CC50 in assay [1] is greater than 1000 nM.
`CCc1c(Sc2ccccc2)n(COCc2ccccc2)c(=O)[nH]c1=O` had an IC50 with MT4 of 5.9 nM.
On to `Cc1c(Sc2ccccc2)n(C/C=C/c2ccccc2)c(=O)[nH]c1=O`, for which the values for the IC50 in the assay with MT4 and with CEM-SS were 2500 nM and 230 nM, respectively. In addition, the CC50 in assay [1] was greater than 1000 nM.
`Cc1c(Sc2ccccc2)n(C/C=C/c2cc3ccccc3o2)c(=O)[nH]c1=O`: the IC50 in the assay on MT4 and with CEM-SS was greater than 1000 nM each time. The compound also gave a CC50 in assay [1] greater than 1000 nM.
For `CCc1c(Sc2ccccc2)n(C/C=C/c2ccccc2)c(=O)[nH]c1=O`, the IC50 in the assay with MT4 turned out to be 190 nM; in the assay on CEM-SS, 16 nM. Besides, the CC50 in assay [1] was greater than 1000 nM.
On to `Cc1c(Sc2ccccc2)n(COCCI)c(=O)[nH]c1=O`, for which the IC50 with MT4 was greater than 10000 nM; with CEM-SS it was 2200 nM. The same compound displayed a CC50 in assay [1] greater than 1000 nM.
Regarding `CCc1c(Sc2cc(C)cc(C)c2)n(COCc2ccccc2)c(=O)[nH]c1=O`, the IC50 in the assay on MT4 came to 3.2 nM.
In the case of `CCc1c(Sc2cc(C)cc(C)c2)n(C/C=C/c2cccs2)c(=O)[nH]c1=O`, the IC50 in the assay with MT4 is 40 nM; with CEM-SS, 28 nM. Moreover, the CC50 in assay [1] is greater than 1000 nM.
Take `Cc1c(Sc2ccccc2)n(COCCNC(=O)CCCl)c(=O)[nH]c1=O`: the IC50 in the assay on MT4 worked out at 40000 nM; in the assay on CEM-SS, 11400 nM. In assay [1], this compound yielded a CC50 greater than 1000 nM.
The like results for `Cc1c(Sc2ccccc2)n(COCCN2CCOCC2)c(=O)[nH]c1=O` were, in that order, greater than 100000 nM, greater than 100000 nM and greater than 1000 nM.
For the compound `Cc1c(Sc2ccccc2)n(C/C=C/C2CCCCC2)c(=O)[nH]c1=O`, the IC50 in the assay on MT4 and in the assay on CEM-SS was greater than 1000 nM each time. The compound further gave a CC50 in assay [1] greater than 1000 nM.
For the compound `Cc1c(Sc2ccccc2)n(C/C=C/c2cccs2)c(=O)[nH]c1=O`, the IC50 is greater than 1000 nM in the assay on MT4 and 140 nM in the assay with CEM-SS. In addition, the CC50 in assay [1] is greater than 1000 nM.
On to `Cc1c(Sc2ccccc2)n(COCCN(C(=O)c2ccccc2)C(=O)c2ccccc2)c(=O)[nH]c1=O`, for which the IC50 with MT4 and with CEM-SS was greater than 1000 nM each time. In addition, the CC50 in assay [1] is greater than 1000 nM.
Consider `Cc1c(Sc2ccccc2)n(COCc2ccccc2)c(=O)[nH]c1=O`, for which the IC50 in the assay with MT4 stood at 740 nM; in the assay on CEM-SS, 90 nM. This compound also returned a CC50 in assay [1] greater than 1000 nM.
Consider `CCc1c(Sc2ccccc2)n(C/C=C/c2ccc([N+](=O)[O-])s2)c(=O)[nH]c1=O`, for which the results for the IC50 in the assay on MT4 and in the assay on CEM-SS were greater than 1000 nM and 940 nM, respectively. Further, in assay [1], the CC50 was greater than 1000 nM.
With `Cc1c(Sc2ccccc2)n(COCCNC(=O)c2ccccc2)c(=O)[nH]c1=O`, the IC50 with MT4 and in the assay with CEM-SS was greater than 10000 nM in each case. Moreover, the CC50 in assay [1] was greater than 1000 nM.
Turning to `CCc1c(Sc2ccccc2)n(C/C=C/c2cccs2)c(=O)[nH]c1=O`, the values for the IC50 in the assay on MT4 and in the assay with CEM-SS were 80 nM and 8 nM, respectively. Moreover, the CC50 in assay [1] was greater than 1000 nM.
With `CCc1c(Sc2ccccc2)n(C/C=C/c2ccco2)c(=O)[nH]c1=O`, the IC50 in the assay with MT4 was 170 nM; with CEM-SS, 8 nM. In addition, in assay [1], the CC50 is greater than 1000 nM.
For the compound `Cc1c(Sc2ccccc2)n(COCCN2CCNCC2)c(=O)[nH]c1=O`, the IC50 in the assay with MT4 and with CEM-SS was greater than 10000 nM in each case. The 50% cytotoxic concentration (CC50) in assay [1] was greater than 1000 nM.
In the case of `Cc1c(Sc2ccccc2)n(COCCNc2ccccc2)c(=O)[nH]c1=O`, the IC50 worked out at 1000 nM in the assay on MT4 and 55 nM in the assay with CEM-SS. Further, the CC50 in assay [1] is greater than 1000 nM.
In the assay with CEM-SS, `Cc1c(Sc2ccccc2)n(COCCN)c(=O)[nH]c1=O` showed an IC50 of 31000 nM. The CC50 in assay [1] is greater than 1000 nM.
`Cc1c(Sc2ccccc2)n(C/C=C/c2ccc([N+](=O)[O-])s2)c(=O)[nH]c1=O`: the IC50 in the assay on MT4 and with CEM-SS was greater than 1000 nM in each case. The same compound came in with a CC50 in assay [1] greater than 1000 nM.
Regarding `Cc1c(Sc2ccccc2)n(COCCSc2ccccn2)c(=O)[nH]c1=O`, the IC50 in the assay with MT4 was greater than 1000 nM; in the assay with CEM-SS it was 830 nM. The compound further registered a CC50 in assay [1] greater than 1000 nM.
For the compound `CCc1c(Sc2cc(C)cc(C)c2)n(C/C=C/c2ccccc2)c(=O)[nH]c1=O`, in the assay with CEM-SS, 31 nM corresponded to half-maximal inhibition (IC50). Further, in assay [1], the CC50 was greater than 1000 nM.
Take `Cc1c(Sc2ccccc2)n(COCCN(CC#N)CC#N)c(=O)[nH]c1=O`: the IC50 was greater than 100000 nM in the assay with MT4 and 27500 nM with CEM-SS. Besides, the CC50 in assay [1] is greater than 1000 nM.
The like results for `CCc1c(Sc2cc(C)cc(C)c2)n(C/C=C/c2ccco2)c(=O)[nH]c1=O` were, in that order, 40 nM, 10 nM and greater than 1000 nM.
On to `Cc1c(Sc2ccccc2)n(C/C=C/c2ccco2)c(=O)[nH]c1=O`, for which the results for the IC50 in the assay on MT4 and in the assay with CEM-SS were greater than 1000 nM and 330 nM, respectively. This compound registered a CC50 in assay [1] greater than 1000 nM.
With `Cc1c(Sc2ccccc2)n(COCCBr)c(=O)[nH]c1=O`, the IC50 came out at 2800 nM with MT4 and 760 nM with CEM-SS. The CC50 in assay [1] is greater than 1000 nM.
With `CCc1c(Sc2ccccc2)n(C/C=C/c2cc3ccccc3o2)c(=O)[nH]c1=O`, the IC50 in the assay on MT4 is greater than 1000 nM; in the assay on CEM-SS, 38 nM. The compound also gave a CC50 in assay [1] greater than 1000 nM.
Regarding `Cc1c(Sc2ccccc2)n(COCCN(c2ccccc2)c2ccccc2)c(=O)[nH]c1=O`, the concentration for half-maximal inhibition (IC50) in the assay on MT4 was greater than 10000 nM; with CEM-SS it was 8750 nM. The compound further yielded a CC50 in assay [1] greater than 1000 nM.
The compound `Cc1c(Sc2ccccc2)n(COCCSc2ccccc2)c(=O)[nH]c1=O` came in with an IC50 in the assay on CEM-SS greater than 1000 nM. Besides, the CC50 in assay [1] was greater than 1000 nM.
For the compound `Cc1c(Sc2ccccc2)n(C/C=C/c2cccnc2)c(=O)[nH]c1=O`, the IC50 amounted to 100 nM with MT4 and 150 nM in the assay on CEM-SS. The CC50 in assay [1] was greater than 1000 nM.
In the case of `Cc1c(Sc2ccccn2)n(COCCSc2ccccn2)c(=O)[nH]c1=O`, the figures for the IC50 in the assay with MT4 and with CEM-SS were 8000 nM and 440 nM, respectively. This compound came in with a CC50 in assay [1] greater than 1000 nM.
For `Cc1c(Sc2ccccn2)n(COCCSc2ccccc2)c(=O)[nH]c1=O`, the values for the IC50 in the assay with MT4 and in the assay on CEM-SS were greater than 1000 nM and 1000 nM, respectively. The same compound yielded a CC50 in assay [1] greater than 1000 nM.
`Cc1c(Sc2ccccc2)n(COCCO)c(=O)[nH]c1=O` [HEPT]: the IC50 in the assay with MT4 was found to be 11000 nM; with CEM-SS it was 2000 nM. For the same compound, the CC50 in assay [1] was greater than 1000 nM.
